Test results published in paper PMC4449380 (Advances in Therapy, 2015).
Like-named read-outs stand apart in the source and are kept apart here.

Tests used:
[1] = assay type: in vivo, healthy Japanese males
How it was run: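 Open-label add-on study in 12 males: luseogliflozin 5 mg Day 1, pioglitazone 30 mg Days 2–7, both Day 8, dosed before breakfast. Blood was drawn pre-dose and 0.25–24 h on Days 1, 7 and 8. LC–MS/MS measured luseogliflozin (0.05–100 ng/mL) and pioglitazone with M-III/M-IV (10–2000 ng/mL). […] GMR with 90% CI was by ANOVA with treatment fixed and subject random.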

[2] = ref Taisho Pharmaceutical Co., Ltd., data on file; cited from earlier work
[3] = system: CYP2C8; details: in vitro; ref Taisho Pharmaceutical Co., Ltd., data on file; cited from earlier work
[4] = system: OATP1B1; details: in vitro; ref Taisho Pharmaceutical Co., Ltd., data on file; cited from earlier work
[5] = system: breast cancer resistance protein; details: in vitro; ref Taisho Pharmaceutical Co., Ltd., data on file; cited from earlier work
[6] = system: CYP2E1; details: in vitro; ref Taisho Pharmaceutical Co., Ltd., data on file; cited from earlier work
[7] = system: CYP2A6; details: in vitro; ref Taisho Pharmaceutical Co., Ltd., data on file; cited from earlier work
[8] = system: CYP1A2; details: in vitro; ref Taisho Pharmaceutical Co., Ltd., data on file; cited from earlier work
[9] = system: P-glycoprotein; details: in vitro; ref Taisho Pharmaceutical Co., Ltd., data on file; cited from earlier work
[10] = system: OAT3; details: in vitro; ref Taisho Pharmaceutical Co., Ltd., data on file; cited from earlier work
[11] = system: CYP2C9; details: in vitro; ref Taisho Pharmaceutical Co., Ltd., data on file; cited from earlier work
[12] = system: CYP2B6; details: in vitro; ref Taisho Pharmaceutical Co., Ltd., data on file; cited from earlier work
[13] = cited from earlier work
[14] = system: CYP3A4; details: in vitro; ref Taisho Pharmaceutical Co., Ltd., data on file; cited from earlier work
[15] = system: organic cation transporter 2; details: in vitro; ref Taisho Pharmaceutical Co., Ltd., data on file; cited from earlier work
[16] = 24-h cumulative urinary glucose excretion; assay type: in vivo, healthy Japanese males; details: luseogliflozin in combination with an OAD
How it was run: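 Healthy males, 12 per study. Pooled urine was collected for 24 h pre-dose and 0–24 h post-dose, and urine glucose was measured. Glimepiride arm: randomized three-way crossover of single doses (luseogliflozin 5 mg, glimepiride 1 mg, or both) before breakfast, with ≥7-day washout. Metformin arm: same design with 250 mg under fasting. Voglibose arm: add-on design, urine collected Days 1, 7 and 8.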

[17] = assay type: in vivo, healthy Japanese males; details: co-administered with miglitol
How it was run: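 Randomized open-label crossover in 12 males using six sequences with ≥7-day washout. Single oral doses of luseogliflozin 5 mg, miglitol 50 mg, or both were given before breakfast while hospitalized. Venous blood was drawn pre-dose and 0.25–24 h post-dose. Plasma luseogliflozin was measured by LC–MS/MS (0.05–100 ng/mL). Cmax was derived non-compartmentally. GMR with 90% CI, combination vs alone, used ANOVA with treatment, sequence and timing fixed and subject random.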

[18] = system: CYP2D6; details: in vitro; ref Taisho Pharmaceutical Co., Ltd., data on file; cited from earlier work
[19] = system: OAT1; details: in vitro; ref Taisho Pharmaceutical Co., Ltd., data on file; cited from earlier work
[20] = Safety assessments; assay type: in vivo, healthy Japanese males
How it was run: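 Safety was monitored across six single-site studies of 12 healthy males aged 20–39 years, hospitalized during dosing. Adverse events were recorded by nature and frequency, including changes in laboratory values, vital signs and 12-lead ECG. Investigators judged hypoglycemia from symptoms or blood glucose.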

CCc1ccc(CCOc2ccc(CC3SC(=O)NC3=O)cc2)nc1 (racemic) [Pioglitazone, (±)-5(-)[p(-)[2-(5-ethyl-2-pyridyl)ethoxy]benzyl]-2,4-thiazolidinedione, reference compound]
decrease in C max and AUC0–24h of pioglitazone ([1]; co-administration with luseogliflozin): about 10%

CCOc1ccc(Cc2cc([C@@H]3S[C@H](CO)[C@@H](O)[C@H](O)[C@H]3O)c(OC)cc2C)cc1 [Luseogliflozin, (1S)-1,5-Anhydro-1-[5-(4-ethoxybenzyl)-2-methoxy-4-methylphenyl]-1-thio-D-glucitol]
enzymes involved in the metabolism [2]: cytochrome P450 (CYP) isoforms 3A4/5, 4A11, 4F2, and 4F3B, and UDP-glucuronosyltransferase 1A1
change in C max of luseogliflozin ([1]; co-administered with pioglitazone): about 15%
IC50 [3]: > 100 µM
IC50 [4]: > 100 µM
IC50 [5]: > 100 µM
IC50 [6]: > 100 µM
IC50 [7]: > 100 µM
IC50 [8]: > 100 µM
IC50 [9]: > 100 µM
IC50 [10]: > 100 µM
IC50 [11]: > 100 µM
IC50 [12]: > 100 µM
incidence of hypoglycemia ([13]; in combination with a sulfonylurea, over 52 weeks): 10.7%
hemoglobin A1c and fasting plasma glucose ([13]; in combination with other classes of OADs for 52 weeks): significantly reduced
rate of adverse drug reactions ([13]; in combination with other classes of OADs, 52 weeks): 12.4–25.4%
incidence of hypoglycemia ([13]; in combination with other classes of OADs): 0.9–3.4%
IC50 [14]: > 100 µM
IC50 [15]: > 100 µM
UGE compared with luseogliflozin alone [16]: slightly reduced
change in C max of luseogliflozin [17]: about 15%
IC50 [18]: > 100 µM
IC50 [19]: > 100 µM
serious adverse events or adverse events requiring treatment discontinuation ([20]; all six studies, luseogliflozin alone or with OADs): no serious adverse events
changes in laboratory tests, vital signs, or electrocardiography ([20]; all studies): no clinically relevant changes
hypoglycemia ([20]; any of the studies): no episodes of hypoglycemia
adverse events ([20]; luseogliflozin administered alone or in combination with the other OADs): no adverse events
adverse events ([20]; luseogliflozin in combination with glimepiride, mild in severity): One adverse event (white blood cell urine positive) occurred in one subject
adverse events ([20]; luseogliflozin in combination with metformin (nausea; nausea and headache), mild in severity): three events occurred in two subjects
